Laboratory results as given in ChEMBL document CHEMBL1127538, “Anti-HIV michellamines from Ancistrocladus korupensis” (J Med Chem, 1994).

Tests used:
Format in all cases: functional, cell-based
CEM-SS [1] = assay: Anticytopathic activity was measured against HIV-1(RF strain) in CEM-SS human lymphoblastoid target cells
Outline: (§1)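 Cell lines in RPMI 1640 without phenol red, with 5% fetal bovine serum, 2 mM L-glutamine and 50 µg/mL gentamicin, at 37 °C and 5% CO2. Seeded at 5 × 10^5 cells/well and infected with pretitered virus at MOI 0.01-0.05, chosen for complete cell killing by day 6. Half-log aqueous dilutions of acetate salts tested in triplicate. XTT formazan read after 6 days; EC50 is 50% inhibition of virus-induced killing.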

CEM-SS [2] = assay: Anticytopathic activity was measured against HIV-2(CBL-20 strain) in CEM-SS human lymphoblastoid target cells; outline: as §1
C-344 cell line [3] = assay: Anti -HIV activity was measured against C-344/HIV-1(RF); settings: Homo sapiens; outline: as §1
C-344 cell line [4] = assay: Cytotoxicity was measured against C-344/HIV-1(RF); settings: Homo sapiens
Outline: (§2)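 Cytotoxicity was measured in cells-plus-drug control wells run alongside the antiviral assay. Serial half-log dilutions of acetate salts were tested in triplicate. After 6 days at 37 °C, viability was read spectrophotometrically by XTT reduction to soluble formazan. IC50 is the concentration giving a 50% decrease in viable cell number.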

C8166 [5] = assay: Cytotoxicity was measured against C8166/HIV-1(RF); settings: Homo sapiens; outline: as §2
C8166 [6] = assay: Anti -HIV activity was measured against C8166/HIV-1(RF); settings: Homo sapiens; outline: as §1
CEM-SS [7] = assay: Cytotoxicity was measured against CEM-SS/HIV-1 (NIH-DZ); settings: Homo sapiens; outline: as §2
CEM-SS [8] = assay: Cytotoxicity was measured against CEM-SS/HIV-1 (RF); settings: Homo sapiens; outline: as §2
CEM-SS [9] = assay: Anti -HIV activity was measured against CEM-SS/HIV-1 (NIH-DZ); settings: Homo sapiens; outline: as §1
CEM-SS [10] = assay: Anti-HIV activity was measured against HIV-1 Lymphotropic 205 clinical isolates in CEM-SS cells; settings: Homo sapiens; outline: as §1
CEM-SS [11] = assay: Anti-HIV activity was measured against HIV-1 Lymphotropic G clinical isolates in CEM-SS cells; settings: Homo sapiens; outline: as §1
CEM-SS [12] = assay: Anti-HIV activity was measured against HIV-1 Lymphotropic MCK clinical isolates in CEM-SS cells; settings: Homo sapiens; outline: as §1
CEM-SS [13] = assay: Anti-HIV activity was measured against HIV-1 Lymphotropic PM16 clinical isolates in CEM-SS cells; settings: Homo sapiens; outline: as §1
CEM-SS [14] = assay: Anti-HIV activity was measured against HIV-1 Promonocytropic 214 clinical isolates in CEM-SS cells; settings: Homo sapiens; outline: as §1
CEM-SS [15] = assay: Anti-HIV activity was measured against HIV-1 Promonocytropic MN clinical isolates in CEM-SS cells; settings: Homo sapiens; outline: as §1
CEM-SS [16] = assay: Anti-HIV activity was measured against HIV-1 Promonocytropic SKI clinical isolates in CEM-SS cells; settings: Homo sapiens; outline: as §1
CEM-SS [17] = assay: Anti-HIV activity was measured against HIV-1 Promonocytropic TPI clinical isolates in CEM-SS cells; settings: Homo sapiens; outline: as §1
CEM-SS [18] = assay: Anti-HIV activity was measured against HIV-1,LAV laboratory strains in CEM-SS cells; settings: Homo sapiens; outline: as §1
CEM-SS [19] = assay: Anti-HIV activity was measured against HIV-1,RF laboratory strains in CEM-SS cells; settings: Homo sapiens; outline: as §1
CEM-SS [20] = assay: Anti-HIV activity was measured against HIV-2 CBL-20 laboratory strains in CEM-SS cells; settings: Homo sapiens; outline: as §1
CEM-SS [21] = assay: Anti-HIV activity was measured against HIV-2 MS laboratory strains in CEM-SS cells; settings: Homo sapiens; outline: as §1
CEM-SS [22] = assay: Anti-HIV activity was measured against HIV-2 NIH-DZ strain laboratory strains in CEM-SS cells; settings: Homo sapiens; outline: as §1
CEM-SS [23] = assay: Anti-HIV activity was measured against HIV-2 ROD strain laboratory strains in CEM-SS cells; settings: Homo sapiens; outline: as §1
CCRF-CEM [24] = assay: Anti -HIV activity was measured against 174*CEM/HIV-1(IIIB); settings: Homo sapiens; outline: as §1
CCRF-CEM [25] = assay: Cytotoxicity was measured against 174*CEM/HIV-1(IIIB); settings: Homo sapiens; outline: as §2
MT2 [26] = assay: Anti -HIV activity was measured against MT-2/HIV-1(RF); settings: Homo sapiens
Outline: (§3)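 MT-2 cells (RPMI 1640 without phenol red, 5% FBS, 2 mM L-glutamine, 50 µg/mL gentamicin; 37 °C, 5% CO2) seeded at 5 × 10^5 cells/well and infected at an MOI pretitered for complete cell killing by day 6 (MOI 0.01-0.05). Serial half-log aqueous dilutions of acetate salt added in triplicate. After 6 days at 37 °C, viability read by XTT formazan. EC50 = 50% inhibition of virus-induced killing.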

MT2 [27] = assay: Anti -HIV activity was measured against MT-2/HIV-2(NIH-DZ); settings: Homo sapiens; outline: as §3
MT2 [28] = assay: Anti-HIV activity was measured against drug resistant HIV-1 A17 in MT-2 cells; settings: Homo sapiens; outline: as §3
MT2 [29] = assay: Anti-HIV activity was measured against drug resistant HIV-1 G9106 in MT-2 cells; settings: Homo sapiens; outline: as §3
LDV-7 cell line [30] = assay: Anti -HIV activity was measured against LDV-7/HIV-1(RF); settings: Homo sapiens; outline: as §1
LDV-7 cell line [31] = assay: Cytotoxicity was measured against LDV-7/HIV-1(RF); settings: Homo sapiens; outline: as §2
MT2 [32] = assay: Cytotoxicity was measured against MT-2/HIV-1(RF).; settings: Homo sapiens; outline: as §2
MT2 [33] = assay: Cytotoxicity was measured against MT-2/HIV-2(NIH-DZ); settings: Homo sapiens; outline: as §2
PMC [34] = assay: Cytotoxicity was measured against PMCs/HIV-1(Ba-L); settings: Homo sapiens
PMC [35] = assay: Anti -HIV activity was measured against PMCs/HIV-1(Ba-L); settings: Homo sapiens
Outline: (§4)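 Lymphocytes and macrophages were isolated fresh from donor whole blood by Ficoll-Hypaque centrifugation. They were infected at an MOI giving maximal virus production by day 6 and treated with half-log dilutions of acetate salts in triplicate. After 6 days at 37 °C, RT activity or p24 core protein was quantified in cell-free supernatants. EC50 is 50% inhibition of virus production.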

PBL [36] = assay: Anti -HIV activity was measured against PBLs/HIV-1 (WEJO); settings: Homo sapiens; outline: as §4
PBL [37] = assay: Cytotoxicity was measured against PBLs/HIV-1 (WEJO); settings: Homo sapiens
CEM-SS [38] = assay: Anti-HIV activity was measured against HIV-1,IIIB laboratory strains in CEM-SS cells; settings: Homo sapiens; outline: as §1
AA5 [39] = assay: Anti -HIV activity was measured against AA5/HIV-1(IIIB); settings: Homo sapiens; outline: as §1
CEM-SS [40] = assay: Anti -HIV activity was measured against CEM-SS/HIV-1 (RF); settings: Homo sapiens; outline: as §1
AA5 [41] = assay: Cytotoxicity was measured against AA5/HIV-1(IIIB); settings: Homo sapiens; outline: as §2

Question: COc1cc(C)cc2c(-c3c(O)cc(O)c4c3C[C@@H](C)N[C@@H]4C)cc(-c3cc(-c4c(O)cc(O)c5c4C[C@@H](C)N[C@@H]5C)c4cc(C)cc(OC)c4c3O)c(O)c12 (stereo in doubt; form 1) [MICHELLAMINE A] was tested. Which EC50 (CEM-SS [1]; Homo sapiens, CEM-SS) did it give?
Answer: 10 µM

Question: And the EC50 (CEM-SS [2])?
Answer: 10 µM

Question: How did the EC50 (CEM-SS [1]; cem-ss) turn out when COc1cc(C)cc2c(-c3c(O)cc(O)c4c3C[C@@H](C)N[C@@H]4C)cc(-c3cc(-c4c(O)cc(O)c5c4C[C@@H](C)N[C@@H]5C)c4cc(C)cc(OC)c4c3O)c(O)c12 (stereo in doubt; form 2) [MICHELLAMINE A] was run?
Answer: 13 µM

Question: How did the EC50 (C-344 cell line [3]) turn out when COc1cc(C)cc2c(-c3c(O)cc(O)c4c3C[C@@H](C)N[C@@H]4C)cc(-c3cc(-c4c(O)cc(O)c5c4C[C@@H](C)N[C@@H]5C)c4cc(C)cc(OC)c4c3O)c(O)c12 (stereo in doubt; form 3) [MICHELLAMINE A] was run?
Answer: 39 µM

Question: And the IC50 (C-344 cell line [4])?
Answer: 160 µM

Question: And the IC50 (C8166 [5])?
Answer: > 240 µM

Question: What about the EC50 (C8166 [6]) of the same molecule?
Answer: 88 µM

Question: What about the IC50 (CEM-SS [7]) of the same molecule?
Answer: 42 µM

Question: And the IC50 (CEM-SS [8])?
Answer: 120 µM

Question: What about the EC50 (CEM-SS [9]) of the same molecule?
Answer: 1 µM

Question: And the EC50 (CEM-SS [10])?
Answer: 11 µM

Question: What about the EC50 (CEM-SS [11]) of the same molecule?
Answer: 3 µM

Question: And the EC50 (CEM-SS [12])?
Answer: 3 µM

Question: And the EC50 (CEM-SS [13])?
Answer: 12 µM

Question: And the EC50 (CEM-SS [14])?
Answer: 10 µM

Question: What about the EC50 (CEM-SS [15]) of the same molecule?
Answer: 13 µM

Question: And the EC50 (CEM-SS [16])?
Answer: 12 µM

Question: And the EC50 (CEM-SS [17])?
Answer: 6 µM

Question: And the EC50 (CEM-SS [18])?
Answer: 4 µM

Question: What about the EC50 (CEM-SS [19]) of the same molecule?
Answer: 12 µM

Question: And the EC50 (CEM-SS [20])?
Answer: 2 µM

Question: And the EC50 (CEM-SS [21])?
Answer: 7 µM

Question: What about the EC50 (CEM-SS [22]) of the same molecule?
Answer: 5 µM

Question: What about the EC50 (CEM-SS [23]) of the same molecule?
Answer: 18 µM

Question: What about the EC50 (CEM-SS [2]) of the same molecule?
Answer: 2 µM

Question: And the EC50 (CCRF-CEM [24])?
Answer: 23 µM

Question: And the IC50 (CCRF-CEM [25])?
Answer: > 125 µM

Question: What about the EC50 (MT2 [26]) of the same molecule?
Answer: 40 µM

Question: And the EC50 (MT2 [27])?
Answer: 6 µM

Question: What about the EC50 (MT2 [28]) of the same molecule?
Answer: 9 µM

Question: What about the EC50 (MT2 [29]) of the same molecule?
Answer: 5 µM

Question: What about the EC50 (LDV-7 cell line [30]) of the same molecule?
Answer: 13 µM

Question: What about the IC50 (LDV-7 cell line [31]) of the same molecule?
Answer: 100 µM

Question: And the IC50 (MT2 [32])?
Answer: 200 µM

Question: And the IC50 (MT2 [33])?
Answer: 100 µM

Question: What about the IC50 (PMC [34]) of the same molecule?
Answer: > 240 µM

Question: What about the EC50 (PMC [35]) of the same molecule?
Answer: 10 µM

Question: And the EC50 (PBL [36])?
Answer: 5 µM

Question: What about the IC50 (PBL [37]) of the same molecule?
Answer: > 240 µM

Question: What about the EC50 (CEM-SS [38]) of the same molecule?
Answer: 1 µM

Question: And the EC50 (AA5 [39])?
Answer: 33 µM

Question: What about the EC50 (CEM-SS [40]) of the same molecule?
Answer: 13 µM

Question: What about the IC50 (AA5 [41]) of the same molecule?
Answer: > 125 µM
